# High-throughput results (PubChem BioAssay)
# PTEN del growth: PTEN-deleted cell growth suppression | HCT116 PTEN-null viability, CellTiter-Glo, 60 h; hits give low values | viability, % at 10 µM | actives 1.2% (n = 140,000);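 active = viability at or below a set limit, 4 SD under the median of all tested compounds, cut at about 3.7% in these data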;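 also: PTEN knockout HCT116 line with beta catenin targeted HCT116 as companion control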
# Autophagy mod: modulators of autophagy. MEF GFP-LC3 puncta imaging; test concentration mostly 10 µM. calls only at 10 µM (by protocol). actives 0.98% (n = 190,000);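 active = percentage of spot-positive cells more than 3 SD above its plate mean, without a fluorescence outlier flag or 80% toxicity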;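 also: spot-positive cell cutoff set from DMSO-treated cells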
# Lmaj promast: Leishmania major promastigote growth inhibition; Leishmania major promastigotes, resazurin fluorescence viability; inhibition, % at 10 µM; actives 9% (n = 200,000); in the data active = inhibition above about 50%;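 also: promastigotes grown with compound for 44 hours at 28 °C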
# Dynein cargo inh: blocks dynein driven cargo transport along microtubules; 3617.4 mouse cells, GR-EGFP nuclear translocation imaging; test concentration mostly 20 µM; stimulated with dexamethasone, 1 µM; hits give low values; z-score, hits read low; actives 0.47% (n = 220,000);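 active = plate z-score of nuclear minus cytoplasmic receptor signal below a set negative limit, without overly bright fluorescence or cell loss, cut at about -3.5 in these data, passing the limit was not always enough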;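 also: z-score of nuclear minus cytoplasmic ring GR-EGFP intensity difference per well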
#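 medium = tetracycline-free induction medium containing charcoal-stripped FBS | probe or stimulus = dexamethasone, 1.0 µM final | timing = 48 h induction, then 1 h compound, then 30 min agonist, 37 °C | detection = automated 10x imaging of fixed Hoechst-stained cells | read-out basis = nuclear versus cytoplasmic GR-EGFP signal, averaged per well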
# HCT116 bCat-KO: beta-catenin-lacking colon tumor cell growth suppression. HCT116 beta-catenin knockout viability, CellTiter-Glo, 60 h; hits give low values. viability, % at 10 µM. actives 1.5% (n = 140,000). AID 818;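 active = viability at or under a set limit, the compound median less 4 SD, cut at about 6% in these data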;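 also: 0% = Hyamine 1622 control at 20 µM and 100% = untreated cell control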
# Numbers without * were called inactive; i = inactive; / = no result shown; + = active, no number. A selection: hits, their analogues and other compounds. The true share with any hit is near 9.2%.
SMILES,PTEN del growth,Autophagy mod,Lmaj promast,Dynein cargo inh,HCT116 bCat-KO
O=C1NC(=O)N(c2ccc(Br)cc2)C(=O)/C1=C/c1ccsc1,/,+,-4.7,0.107,/
CCOc1ccc([N+](=O)[O-])cc1CNCCc1ccccc1,/,i,96.5*,-1.03,/
CCC(=O)N1N=C(c2c(O)n(CCc3ccccc3)c(=O)[nH]c2=O)CC1c1ccc(OC)c(OC)c1 (stereo not drawn),/,/,/,-0.47,/
COc1cc2c(cc1OC)-c1c(OC)c(OC)c(OC)c3ccnc(c13)C2=O,8.0,i,77.7*,-0.514,14.7
Cc1cccc(OCC(=O)N2CCN(Cc3ccncc3)CC2)c1,94.0,i,-0.5,0.302,100.1
O=C(COc1ccc2ccccc2c1)N1CCN(CC2CC3C=CC2C3)CC1 (stereo not drawn),90.0,i,57.6*,1.38,100.6
COc1cc2ccccc2cc1C(=O)Nc1ccc(Cc2ccncc2)cc1,36.8,i,98.9*,-0.912,31.6
CN(CC1COc2ccccc2O1)c1nc(-c2cccnc2)nc2ccccc12 (stereo not drawn),6.5,i,68.8*,-0.97,8.6
Cc1ccnc(-n2c(-c3ccco3)nc3ccccc3c2=O)c1,105.8,i,-0.4,-0.693,92.9
COc1ccc(CN2CCN(C(=O)COc3cccc(C)c3)CC2)c(OC)c1,82.7,i,62.2*,-0.301,96.0
Cc1c2ccncc2c(C)c2c1[nH]c1ccccc12,0.9*,+,100.3*,-3.7,1.3*
CCc1c(C(=O)NN2C(=O)C3C4CCC(O4)C3C2=O)csc1C (stereo not drawn),95.0,i,-2.9,-0.027,83.1
CSc1ccc(CN2CCN(C(=O)COc3ccc(C)cc3)CC2)cc1,/,i,87.1*,-0.952,/
Cn1c[n+](C)cc1C(O)c1ccccc1 (stereo not drawn),98.8,i,-9.0,-0.598,120.1
CC1=CC(=O)NP(=O)(Oc2ccc3ccccc3c2)N1 (stereo not drawn),107.6,i,29.5,-0.321,90.0
Cc1cccc(-n2c(-c3ccco3)nc3ccccc3c2=O)n1,95.7,i,-5.3,-0.489,98.5
Cc1ccc(N2C(=O)NC(=O)/C(=C/c3cnn(-c4ccc(C)cc4)c3)C2=O)cc1,102.5,i,84.7*,-0.239,93.4
CC(C)[N+]12CCC(CC1)C(C(O)(c1ccccc1)c1ccccc1)C2 (stereo not drawn),/,/,/,-0.223,/
Cc1cccc(CN2CCN(c3ccc(Cl)cc3)CC2)c1,/,i,-1.1,1.34,/
CCCCCCn1c(=O)c(C(=O)Nc2cnccn2)c(O)c2ccccc21,/,i,100.0*,2.08,/
CCCCn1c(=O)c(C(=O)Nc2ccsc2C(=O)OC)c(O)c2ccccc21,3.1*,i,53.2*,-0.535,3.2*
O=C(COc1ccc2ccccc2c1)N1CCN(C2CCN(Cc3ccccc3)CC2)CC1,42.7,i,92.2*,-0.232,31.0
COc1ccc(OCC(=O)N2CCN(C3CCC(c4ccccc4)CC3)CC2)cc1 (stereo not drawn),77.7,i,59.9*,-0.109,75.1
CCCC(=O)NC(Oc1ccc(C(C)=O)cc1)C(Cl)(Cl)Cl (stereo not drawn),/,i,-5.0,-0.486,/
CCCCCSc1cc(O)c(C(CNC)C(C)C)cc1OC (stereo not drawn),26.6,i,100.5*,-0.195,39.5
SMILES,PTEN del growth,Autophagy mod,Lmaj promast,Dynein cargo inh,HCT116 bCat-KO
Nc1c(C(=O)NCCN2CCOCC2)c2nc3ccccc3nc2n1Cc1ccccc1,/,/,/,-0.522,/
COCCCN=Cc1c(O)[nH]c(=S)[nH]c1=O,/,i,-6.6,-1.29,/
CC1CCC(C(C)C)C(OC(=O)COC(=O)c2ccccc2N)C1 (stereo not drawn),73.5,i,55.0*,0.257,70.5
CSc1ccccc1C(=O)C1CCCN(Cc2cccc(C)n2)C1 (stereo not drawn),/,i,22.9,-1.66,/
O=C(COc1ccccc1)N1CCN(C2CCCC2)CC1,91.0,i,84.9*,1.35,84.7
Cc1cccc(N/N=C(\C(N)=O)C2=NC(C)(C)Cc3ccccc32)c1,58.6,i,36.0,-1.05,63.6
O=C(CNC(=O)c1ccc(Br)cc1)Nc1ccc(Br)cc1C(=O)c1ccccc1,72.0,i,-4.3,-0.793,80.0
CCCCCCn1c(=O)c(C(=O)Nc2nc(CC(=O)OCC)cs2)c(O)c2ccccc21,/,/,/,-1.01,/
OC(CNC1CCCCCCC1)c1ccccc1 (stereo not drawn),/,i,15.1,1.39,/
O=C1C2CCN(CC2)[C@@H]1Cc1ccc2ccccc2c1O,91.8,i,99.2*,0.202,79.8
COc1ccc(OC)c(CN2CCN(C(=O)COc3cccc(C)c3)CC2)c1,88.7,i,2.3,0.111,84.9
CCN(CC)C(=O)c1ccc(NC(=O)CCCSc2ccccc2)cc1,/,i,-9.8,-0.171,/
CC1CCC(NCC(O)c2ccccc2)CC1 (stereo not drawn),96.3,i,71.2*,-0.195,96.2
Cc1cccc(OCC(=O)N2CCN(Cc3ccc4c(c3)OCO4)CC2)c1,/,i,83.0*,-0.411,/
O=C(c1ccc(C(F)(F)F)cc1)C1CCCN(C2CCSCC2)C1 (stereo not drawn),/,i,91.9*,0.0906,/
Cc1ccc(OCC(=O)N2CCN(Cc3ccc4c(c3)OCO4)CC2)cc1C,/,i,89.2*,0.793,/
COc1ccc(OCC(=O)N2CCN(Cc3c[nH]c4ccccc34)CC2)cc1,81.4,i,-0.6,-0.383,84.3
Cc1c(C(=O)C(=O)N2CCC3(CC2)OCCO3)c2ccccc2n1C,/,i,-11.8,-0.285,/
Cc1cc(Cl)ccc1C(=O)C1CCCN(C2CCSCC2)C1 (stereo not drawn),/,i,85.1*,0.43,/
CC1(C)COC(Nc2cccc(Cl)c2)=N1,92.5,i,20.4,-0.971,90.6
COc1ccc(Cl)cc1C(=O)C1CCCN(CCO)C1 (stereo not drawn),/,i,4.3,-0.41,/
Cc1cccc(CN2CCCC(C(=O)c3ccc(C(F)(F)F)cc3)C2)n1 (stereo not drawn),/,i,79.4*,2.31,/
COc1ccc(CCNC(=O)c2c(N)n(CCN3CCOCC3)c3nc4ccccc4nc23)cc1,0.3*,i,96.5*,0.115,0.4*
O=c1[nH]c2ccccc2o1,104.9,i,10.3,1.64,92.4
CCc1ccc(CN2CCN(Cc3ccc(SC)cc3)CC2)cc1,/,i,89.3*,1.16,/
SMILES,PTEN del growth,Autophagy mod,Lmaj promast,Dynein cargo inh,HCT116 bCat-KO
CCN(CC)C(=O)c1ccc(NC(=O)COc2ccc([N+](=O)[O-])cc2Cl)cc1,98.5,i,50.1*,-0.292,90.1
CC1CCC(C(C)C)C(OP(N)(=O)c2ccccc2)C1 (stereo not drawn),72.8,i,-1.4,-0.8,79.1
Cc1cccc(CN2CCN(Cc3ccc(Cl)cc3)CC2)c1,90.9,i,88.6*,-0.201,78.3
Oc1ccc(Cl)cc1CN1CCN(Cc2ccccc2)CC1,109.9,i,62.7*,-0.551,98.1
O=C(/C=C/c1ccccc1)NCCc1cnc[nH]1,/,i,-6.3,-0.571,/
Nc1c(C(=O)NCCc2ccccc2)c2nc3ccccc3nc2n1CCN1CCOCC1,1.9*,i,23.7,0.156,1.7*
